Data set [1] deals with T1, Lysyl oxidase homolog 2 (Homo sapiens, UniProt Q9Y4K0).
T1 sequence (Q9Y4K0 whole entry): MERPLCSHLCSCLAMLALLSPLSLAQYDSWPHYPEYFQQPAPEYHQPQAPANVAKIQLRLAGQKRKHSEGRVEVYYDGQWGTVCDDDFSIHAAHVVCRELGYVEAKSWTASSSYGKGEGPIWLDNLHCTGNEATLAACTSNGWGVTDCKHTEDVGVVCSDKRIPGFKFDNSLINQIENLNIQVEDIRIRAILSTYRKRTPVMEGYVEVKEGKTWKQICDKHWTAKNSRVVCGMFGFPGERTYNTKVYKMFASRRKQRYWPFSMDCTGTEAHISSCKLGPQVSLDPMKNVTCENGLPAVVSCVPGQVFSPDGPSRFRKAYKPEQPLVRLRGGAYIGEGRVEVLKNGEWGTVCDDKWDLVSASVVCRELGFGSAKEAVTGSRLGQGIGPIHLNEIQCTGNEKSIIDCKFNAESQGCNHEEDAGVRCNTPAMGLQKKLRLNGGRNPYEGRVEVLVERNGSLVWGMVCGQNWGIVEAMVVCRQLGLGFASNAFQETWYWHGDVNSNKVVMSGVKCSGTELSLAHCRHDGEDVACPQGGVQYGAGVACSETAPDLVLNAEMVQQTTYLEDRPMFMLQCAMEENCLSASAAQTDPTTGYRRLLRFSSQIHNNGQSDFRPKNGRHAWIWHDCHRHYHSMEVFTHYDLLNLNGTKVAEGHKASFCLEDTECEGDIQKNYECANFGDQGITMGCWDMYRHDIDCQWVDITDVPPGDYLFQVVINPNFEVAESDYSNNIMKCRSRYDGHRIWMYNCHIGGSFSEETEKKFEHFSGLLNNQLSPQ
The data set can be described thus: Inhibition of human LOXL2 expressed in CHO cells assessed as reduction of H2O2 production from oxidative deamination of DAP preincubated for 2 hrs followed by substrate addition measured every 2 mins for 1 hr by amplex red reagent-based fluorescence assay. It is filed as cell-based.

Data set [2] deals with T1, Lysyl oxidase homolog 2. Nature of the data set: Inhibition of human LOXL2 expressed in CHO cells assessed as reduction of H2O2 production from oxidative deamination of DAP preincubated for 2 hrs followed by substrate addition in presence of 0.1% BSA measured every 2 mins for 1 hr by amplex red reagent-based fluorescence assay. The data set is classed as cell-based.
For data set [3], the target named is T1, Lysyl oxidase homolog 2. The data set can be described thus: Inhibition of recombinant human LOXL2 expressed in human whole blood assessed as reduction of H2O2 production from oxidative deamination of DAP preincubated for 2 hrs followed by substrate addition measured every 2 mins for 1 hr by amplex red reagent-based fluorescence assay.
A short description of data set [4]: Cmax in C57BL/6 mouse lung at 30 mg/kg, po by LC-MS/MS analysis. The arrangement: dose 30 mg/kg, route oral. The data set is classed as ADME, organism-based. In short, it runs like this:
(§1)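 Normal C57BL/6 mice, n = 3 per time point, received a single oral 30 mg/kg dose formulated in 0.5% methylcellulose.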

The nature of data set [5]: Cmax in C57BL/6 mouse plasma at 30 mg/kg, po by LC-MS/MS analysis. The data set is classed as ADME, organism-based. Also noted: dose 30 mg/kg, route oral. In short, it runs like this: as §1
The target in data set [6] is T2, Lysyl oxidase homolog 2 (Homo sapiens) (UniProt Q9Y4K0).
T2 sequence (whole entry): T1 sequence (Q9Y4K0 whole entry)
Nature of the data set: Irreversible inhibition of human LOXL2 assessed as reduction of H2O2 production from oxidative deamination of DAP at 1000 times IC50 preincubated for 2 hrs followed by compound washout and subsequent incubation for 2 hrs prior to substrate addition measured every 2 mins for 40 mins by amplex red reagent-based fluorescence assay relative to control. In short, it runs like this: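 Wells were washed repeatedly with PBS and equilibrated for 2 h. Recovered activity was then compared with nonwashed controls.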

In data set [7] the target is T2, Lysyl oxidase homolog 2 (Homo sapiens). Nature of the data set: Irreversible inhibition of human LOXL2 assessed as catalytic activity preincubated for 2 hrs followed by substrate addition measured every 2 mins for 1 hr by amplex red reagent-based fluorescence assay relative to control. The arrangement: concentration or dose not given beside the values.
The nature of data set [8]: Protein binding in human plasma. The data set is classed as ADME, cell-free. Particulars: read-out: PPB (converted).

Molecules are shown by their SMILES.

By IC50 is commonly meant the point on the concentration scale where inhibition reaches its midpoint. For `NCc1ccnc(OC2CCCCC2)c1`, the IC50 in data set [1] came to 0.85 µM; in data set [2], 1.8 µM; in data set [3], 29 µM.

As to `COCCNC(=O)c1cccc(Oc2cc(CN)ccn2)c1`, the IC50 came out at 0.16 µM in data set [1], 0.29 µM in data set [2] and 2.9 µM in data set [3].

Consider `NCc1ccnc(Oc2ccc(C(=O)Nc3ccccc3)cc2)c1`, for which the IC50 in data set [1] worked out at 0.27 µM; in data set [2], 0.75 µM; in data set [3], 39 µM.

Usually Cmax stands for the peak of the concentration-time curve. The term inhibition denotes the percentage by which the read-out fell short of the control. Consider `Cl.NCc1cc(Oc2cccc(C(=O)NCCS(N)(=O)=O)c2)nc(C(F)(F)F)c1`, for which the figures for the IC50 in data set [1], in data set [2] and in data set [3] were 0.035 µM, 0.062 µM and 0.31 µM, respectively. Besides, the Cmax in data set [4] stood at 540 nM; in data set [5], 1040 nM. Moreover, the inhibition in data set [6] was 75%; in data set [7], 97%.

For the compound `Cl.Cl.NCc1cc(Oc2cccc(C(=O)N3CC[C@@H](N)C3)c2)nc(C(F)(F)F)c1`, the IC50 in data set [1] stood at 0.058 µM; in data set [2], 0.1 µM; in data set [3] it was 0.69 µM. In addition, the results for the Cmax in data set [4] and in data set [5] were 1230 nM and 670 nM, respectively.

For the compound `Cl.NCc1cc(Oc2cccc(C(=O)NC[C@@H](O)CO)c2)nc(C(F)(F)F)c1`, the IC50 in data set [1] was 0.077 µM; in data set [2] it was 0.088 µM; in data set [3] it was 0.55 µM. The Cmax in data set [4] came to 1920 nM; in data set [5], 2770 nM. For the same compound, the inhibition in data set [6] was 77%; in data set [7], 96%.

As to `Cl.NCc1cc(Oc2cccc(C(=O)Nc3ccccc3)c2)nc(C(F)(F)F)c1`, the figures for the IC50 in data set [1], in data set [2] and in data set [3] were 0.042 µM, 0.062 µM and 2.9 µM, respectively. Further, the Cmax in data set [4] was 10300 nM; in data set [5] it was 860 nM. The inhibition in data set [6] stood at 88%; in data set [7] it was 98%. Also, the fraction unbound in data set [8] was 0.04.

Consider `NCc1ccnc(Oc2cccc(C(=O)N3CCc4ccccc4C3)c2)c1`, for which the figures for the IC50 in data set [1], in data set [2] and in data set [3] were 0.12 µM, 0.37 µM and 7.9 µM, respectively.

As to `Cl.NCc1cc(Oc2cccc(C(=O)N3CC[C@@H](O)C3)c2)nc(C(F)(F)F)c1`, the values for the IC50 in data set [1], in data set [2] and in data set [3] were 0.11 µM, 0.15 µM and 0.91 µM, respectively. The Cmax in data set [4] amounted to 9130 nM; in data set [5] it was 5130 nM. The inhibition came to 75% in data set [6] and 95% in data set [7].

`NCc1cc(O[C@H]2CCCN(C(=O)Nc3ccccc3)C2)nc(C(F)(F)F)c1`: the IC50 in data set [1] came to 0.13 µM; in data set [2] it was 0.16 µM; in data set [3], 2 µM. The highest concentration (Cmax) stood at 30000 nM in data set [4] and 1900 nM in data set [5].

`NCc1cc(Oc2cccc(C(=O)NCc3cc4ccccc4s3)c2)nc(C(F)(F)F)c1`: the IC50 in data set [1] came out at 0.034 µM; in data set [2], 0.1 µM; in data set [3] it was 9.9 µM.

Regarding `N=C(N)c1cccc(CNC(=O)c2cccc(Oc3cc(CN)ccn3)c2)c1`, the IC50 in data set [1] came out at 0.18 µM; in data set [2], 0.65 µM; in data set [3], 5.2 µM.

As for `NCc1ccnc(Oc2cccc(C(=O)NCc3cc4ccccc4s3)c2)c1`, the IC50 in data set [1] came out at 0.079 µM; in data set [2], 0.11 µM; in data set [3], 1.7 µM.

As to `NCc1ccnc(Oc2cccc(C(=O)NCc3ccccc3)c2)c1`, the 50% inhibitory concentration (IC50) amounted to 0.062 µM in data set [1], 0.11 µM in data set [2] and 1.4 µM in data set [3].

For `COc1ccc(NC(=O)c2cccc(Oc3cc(CN)ccn3)c2)cc1`, the IC50 in data set [1] came to 0.053 µM; in data set [2] it was 0.16 µM; in data set [3], 1.8 µM.

On to `CONC(=O)c1cccc(Oc2cc(CN)cc(C(F)(F)F)n2)c1.Cl`, for which the results for the IC50 in data set [1], in data set [2] and in data set [3] were 0.096 µM, 0.14 µM and 0.84 µM, respectively. Moreover, the results for the Cmax in data set [4] and in data set [5] were 8780 nM and 630 nM, respectively.

Take `NCc1ccnc(Oc2cccc(C(=O)Nc3ccc(F)cc3)c2)c1`: the values for the IC50 in data set [1], in data set [2] and in data set [3] were 0.05 µM, 0.13 µM and 1.6 µM, respectively.

Consider `NCc1ccnc(Cl)c1`, for which the inhibition in data set [6] was 32%; in data set [7], 93%.

Turning to `COCCNC(=O)c1ccc(Oc2cc(CN)ccn2)cc1`, the results for the IC50 in data set [1], in data set [2] and in data set [3] were 0.5 µM, 1.5 µM and 30 µM, respectively.

As to `NCc1cc(Oc2cccc(Oc3ccccc3)c2)nc(C(F)(F)F)c1`, the IC50 worked out at 0.067 µM in data set [1], 0.27 µM in data set [2] and 23 µM in data set [3].

For `Cl.NCc1cc(Oc2cccc(C(=O)NCCn3cnnn3)c2)nc(C(F)(F)F)c1`, the IC50 in data set [1] turned out to be 0.043 µM; in data set [2] it was 0.08 µM; in data set [3], 0.28 µM. Besides, the maximum concentration (Cmax) in data set [4] is 3460 nM; in data set [5] it was 1990 nM. The figures for the inhibition in data set [6] and in data set [7] were 77% and 97%, respectively.

With `NCc1ccnc(Oc2cccc(C(=O)Nc3ccccc3)c2)c1`, the 50% inhibitory concentration (IC50) in data set [1] is 0.056 µM; in data set [2], 0.13 µM; in data set [3], 1.3 µM.

With `NCc1ccnc(Oc2cccc(C(=O)Nc3ccc(C(=O)O)cc3)c2)c1`, the IC50 is 0.081 µM in data set [1], 0.3 µM in data set [2] and 1.4 µM in data set [3].

With `NCc1cc(O[C@@H]2CCCN(C(=O)Nc3ccccc3)C2)nc(C(F)(F)F)c1`, the IC50 in data set [1] amounted to 0.57 µM; in data set [2] it was 0.62 µM; in data set [3], 40 µM.

These data come from ChEMBL document CHEMBL4049456, “Identification of 4-(Aminomethyl)-6-(trifluoromethyl)-2-(phenoxy)pyridine Derivatives as Potent, Selective, and Orally Efficacious Inhibitors of the Copper-Dependent Amine Oxidase, Lysyl Oxidase-Like 2 (LOXL2)” (J Med Chem, 2017).
